Active and inactive are the calls of the source. No cut-off for these calls is given here.
What was measured:
[1] = system: K562; experiment: Antiproliferative activity against human K562 cells after 48 hrs by MTT assay; assay type: functional, cell-based; conditions: K562, 48 h
Procedure, shortened: (§1)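 MTT assay. Cells were seeded at 5-10×10^3 per well and incubated overnight at 37 °C under 5% CO2. Graded compound concentrations or equal DMSO in fresh medium were then added for 48 h. MTT (5 mg/mL stock) was added for a further 4 h, formazan was dissolved in DMSO, and A490 was read. IC50 is given as mean ± S.D. of three experiments in triplicate.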

[2] = system: HepG2; experiment: Antiproliferative activity against human HepG2 cells after 48 hrs by MTT assay; assay type: functional, cell-based; conditions: HepG2, 48 h; procedure, shortened: as §1
[3] = system: U-937; experiment: Antiproliferative activity against human U937 cells after 48 hrs by MTT assay; assay type: functional, cell-based; conditions: U-937, 48 h; procedure, shortened: as §1
[4] = system: HeLa; experiment: Antiproliferative activity against human HeLa cells after 48 hrs by MTT assay; assay type: functional, cell-based; procedure, shortened: as §1
[5] = Antiproliferative activity against human QSG7701 cells after 48 hrs by MTT assay; assay type: cell-based; conditions: QSG7701, 48 h; procedure, shortened: as §1
[6] = organism: Homo sapiens; experiment: Inhibition of human topoisomerase-2 at 50 uM using supercoiled pBR322 DNA as substrate after 10 to 15 mins by ethidium bromide staining based electrophoresis relative to control
Procedure, shortened: (§2)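 Relaxation of supercoiled pBR322 (500 ng) by 1 unit of human Top I or Top II, with or without compound in reaction buffer. Reactions ran 10-15 min at 37 °C and were stopped with loading buffer. Products were run on 1% agarose in TAE at 90 V for 25 min and stained with ethidium bromide under UV. Controls were CPT (Top I) and m-AMSA (Top II).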

[7] = organism: Homo sapiens; experiment: Inhibition of human topoisomerase-2 at 10 uM using supercoiled pBR322 DNA as substrate after 10 to 15 mins by ethidium bromide staining based electrophoresis relative to control; procedure, shortened: as §2
[8] = organism: Homo sapiens; experiment: Inhibition of human topoisomerase-2 at 50 to 100 uM using supercoiled pBR322 DNA as substrate after 10 to 15 mins by ethidium bromide staining based electrophoresis; procedure, shortened: as §2
[9] = system: A549; experiment: Antiproliferative activity against human A549 cells after 48 hrs by MTT assay; assay type: functional, cell-based; conditions: A549, 48 h; procedure, shortened: as §1
[10] = Safety index, ratio of compound IC50 to m-AMSA IC50 for human QSG7701 cells; assay type: ADME, cell-based; conditions: read-out: Ratio IC50
[11] = organism: Bos taurus; experiment: Binding affinity to calf thymus DNA assessed as bathochromic shift at 40 uM after 5 mins by UV-Visible absorption spectral analysis
Procedure, shortened: (§3)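 UV-vis titration in Tris-HCl pH 7.4 in a 1.0 cm quartz cell. Compound was at 40 µM (added from a 5 mM DMSO stock) with ct DNA at final 0, 0.75, 2.25, 3.75, 6.00 and 9.75 µM. Each mixture was incubated 5 min before the absorption spectrum was recorded.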

[12] = organism: Bos taurus; experiment: Binding affinity to calf thymus DNA after 5 mins by UV-Visible absorption spectral analysis; procedure, shortened: as §3
[13] = organism: Bos taurus; experiment: Binding affinity to calf thymus DNA after 5 mins by fluorescence emission spectral analysis
Procedure, shortened: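 Fluorescence titration in Tris-HCl pH 7.4. Compound came from a 5 mM DMSO stock, with ct DNA at final 0, 0.2, 0.7, 1, 1.5 and 2.5 µM. Mixtures were incubated 5 min before emission spectra were recorded. Quenching was fitted to F0/F = 1 + Kq[Q].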

[14] = system: U-937; experiment: Induction of apoptosis in human U937 cells after 48 hrs by Annexin-V FITC/propidium iodide staining based flow cytometry; assay type: functional, cell-based
Procedure, shortened: (§4)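 U937 cells were treated for 48 h at 0, 1 or 2.5 µM. Phosphatidylserine externalization (Annexin V-FITC) and membrane integrity (PI) were then read by flow cytometry using a kit per the manufacturer's instructions.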

[15] = system: U-937; experiment: Induction of apoptosis in human U937 cells assessed as live cells at 1 uM after 48 hrs by Annexin-V FITC/propidium iodide staining based flow cytometry (reference value: 92.4%); assay type: functional; procedure, shortened: as §4
[16] = system: U-937; experiment: Induction of apoptosis in human U937 cells assessed as early apoptotic cells at 1 uM after 48 hrs by Annexin-V FITC/propidium iodide staining based flow cytometry (reference value: 7.42%); assay type: functional; procedure, shortened: as §4
[17] = system: U-937; experiment: Induction of apoptosis in human U937 cells assessed as late apoptotic cells at 1 uM after 48 hrs by Annexin-V FITC/propidium iodide staining based flow cytometry (reference value: 0.144%); assay type: functional; procedure, shortened: as §4
[18] = system: U-937; experiment: Induction of apoptosis in human U937 cells assessed as necrotic cells at 1 uM after 48 hrs by Annexin-V FITC/propidium iodide staining based flow cytometry relative to control; assay type: functional; procedure, shortened: as §4
[19] = system: U-937; experiment: Induction of apoptosis in human U937 cells assessed as live cells at 2.5 uM after 48 hrs by Annexin-V FITC/propidium iodide staining based flow cytometry (reference value: 92.4%); assay type: functional; procedure, shortened: as §4
[20] = system: U-937; experiment: Induction of apoptosis in human U937 cells assessed as early apoptotic cells at 2.5 uM after 48 hrs by Annexin-V FITC/propidium iodide staining based flow cytometry (reference value: 7.42%); assay type: functional; procedure, shortened: as §4
[21] = system: U-937; experiment: Induction of apoptosis in human U937 cells assessed as late apoptotic cells at 2.5 uM after 48 hrs by Annexin-V FITC/propidium iodide staining based flow cytometry (reference value: 0.144%); assay type: functional; procedure, shortened: as §4
[22] = system: U-937; experiment: Induction of apoptosis in human U937 cells assessed as necrotic cells at 2.5 uM after 48 hrs by Annexin-V FITC/propidium iodide staining based flow cytometry relative to control; assay type: functional; procedure, shortened: as §4
[23] = system: U-937; experiment: Induction of apoptosis in human U937 cells assessed as increase in cleaved caspase-8 protein expression at 1 to 2.5 uM after 48 hrs by Western blot analysis; assay type: functional, cell-based
Procedure, shortened: (§5)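 U937 cells in dishes were exposed to 1 or 2.5 µM for 48 h and lysed on ice for 0.5 h. Protein was quantified by BCA, run on 12% SDS-PAGE and transferred to PVDF. Membranes were blocked in 5% milk for 1 h, and primary antibody was applied overnight at 4 °C. Cleaved caspase-3/7/8 was detected with β-actin as loading control.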

[24] = system: U-937; experiment: Induction of apoptosis in human U937 cells assessed as increase in cleaved caspase-7 protein expression at 1 to 2.5 uM after 48 hrs by Western blot analysis; assay type: functional, cell-based; procedure, shortened: as §5
[25] = system: U-937; experiment: Induction of apoptosis in human U937 cells assessed as increase in cleaved caspase-3 protein expression at 1 to 2.5 uM after 48 hrs by Western blot analysis; assay type: functional, cell-based; procedure, shortened: as §5
[26] = target: T1, DNA topoisomerase 1 (Homo sapiens) (UniProt P11387); experiment: Inhibition of human topoisomerase-1 at 100 uM using supercoiled pBR322 DNA as substrate after 10 to 15 mins by ethidium bromide staining based electrophoresis; procedure, shortened: as §2
T1 sequence (whole entry): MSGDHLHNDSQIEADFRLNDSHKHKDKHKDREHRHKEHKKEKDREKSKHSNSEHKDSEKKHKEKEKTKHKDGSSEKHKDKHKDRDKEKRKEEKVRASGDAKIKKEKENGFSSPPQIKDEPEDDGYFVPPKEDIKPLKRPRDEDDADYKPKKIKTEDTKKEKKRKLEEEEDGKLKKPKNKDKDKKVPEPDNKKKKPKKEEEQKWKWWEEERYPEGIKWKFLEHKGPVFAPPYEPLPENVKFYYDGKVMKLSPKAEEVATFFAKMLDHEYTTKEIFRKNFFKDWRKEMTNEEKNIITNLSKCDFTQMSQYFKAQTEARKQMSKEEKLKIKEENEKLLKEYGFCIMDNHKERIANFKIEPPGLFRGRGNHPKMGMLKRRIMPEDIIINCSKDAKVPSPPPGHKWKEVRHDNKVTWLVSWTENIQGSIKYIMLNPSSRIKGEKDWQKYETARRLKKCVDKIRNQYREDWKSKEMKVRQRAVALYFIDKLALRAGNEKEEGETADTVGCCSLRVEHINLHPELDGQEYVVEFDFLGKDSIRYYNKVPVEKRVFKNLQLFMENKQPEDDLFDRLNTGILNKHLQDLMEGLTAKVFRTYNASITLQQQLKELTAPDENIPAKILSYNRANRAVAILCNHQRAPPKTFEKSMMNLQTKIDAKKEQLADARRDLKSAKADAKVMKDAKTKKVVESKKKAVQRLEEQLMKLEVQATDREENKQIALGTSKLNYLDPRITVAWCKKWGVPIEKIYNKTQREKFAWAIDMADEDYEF

SMILES | IC50 [1] [µM] | IC50 [2] [µM] | IC50 [3] [µM] | IC50 [4] [µM] | IC50 [5] [µM] | inhibition [6] | inhibition [7] [%] | topoisomerase II inhibition (active/inactive) [8] | also measured
COc1cc(NS(C)(=O)=O)ccc1Nc1c2ccccc2nc2ccccc12 [AMSACRINE] | 0.88 | 5.21 | 0.61 | 19.2 | 6.43 | Active | 56.9 | – | –
COc1ccc2nc3cc(Cl)ccc3c(Nc3ccccc3Cl)c2n1 | 6.1 | > 20 | > 20 | – | – | > 50% | > 40 | Active | –
COc1ccc2nc3cc(Cl)ccc3c(Nc3ccc(F)cc3)c2n1 | 16.5 | > 20 | > 20 | – | – | > 50% | > 40 | Active | –
COc1ccc(Nc2c3ccc(Cl)cc3nc3ccc(OC)nc23)cc1 | 13.8 | > 20 | > 20 | – | – | > 50% | – | Active | –
COc1ccc2nc3cc(Cl)ccc3c(NCc3nc4ccccc4[nH]3)c2n1 | 6.06 | 6.62 | 0.57 | 12.6 | 29.4 | > 50% | – | Active | IC50 [9]: 4.8 µM; selectivity ratio [10]: > 3; Activity [11]: Active; Kb [12]: 3.34 ×10⁵ /M; Kq [13]: 2.34 ×10⁵ /M; Activity [14]: Dose-dependent effect; Activity [15]: 75.8%; Activity [16]: 17.5%; Activity [17]: 6.48%; Activity [18]: 0.227%; Activity [19]: 61.3%; Activity [20]: 26.2%; Activity [21]: 12.2%; Activity [22]: 0.322%; Activity [23]: Active; Activity [24]: Active; Activity [25]: Active
COc1ccc2nc3cc(Cl)ccc3c(Nc3ccccc3F)c2n1 | 10.9 | > 20 | > 20 | – | – | 28.1% | – | Active | –
COc1ccc2nc3cc(Cl)ccc3c(Nc3ccc(C)cc3C)c2n1 | 14 | > 20 | > 20 | – | – | > 50% | – | Active | –
CC[C@@]1(O)C(=O)OCc2c1cc1n(c2=O)Cc2cc3ccccc3nc2-1 [CAMPTOTHECIN] | – | 4.92 | – | 3.8 | < 1 | – | – | – | IC50 [9]: < 1 µM
COc1ccc2nc3cc(Cl)ccc3c(Nc3cccc(F)c3)c2n1 | 15.5 | > 20 | > 20 | – | – | > 50% | > 40 | Active | –
COc1ccc2nc3cc(Cl)ccc3c(NCc3nc4ccccc4[nH]3)c2c1 | > 20 | > 20 | – | – | – | – | – | – | –
COc1ccc2nc3cc(Cl)ccc3c(Nc3ccncc3)c2n1 | 13.7 | > 20 | > 20 | – | – | > 50% | > 40 | Active | –
COc1ccc2nc3cc(Cl)ccc3c(NCc3nc4ccccc4n3CCN(C)C)c2n1 | 7.59 | > 20 | 0.76 | 14.8 | 21.2 | > 50% | 75.1 | Active | IC50 [9]: 13.1 µM; inhibition [26]: Active
